# Reference: ChEMBL document CHEMBL3352671, “Inhibitory and mechanistic investigations of oxo-lipids with human lipoxygenase isozymes” (Bioorg Med Chem, 2014)
# Activity calls are given as the source filed them. The calls are words filed in the database; no cut-off is given here.
# Tests used:
# [1] = molecular target: T1, Polyunsaturated fatty acid lipoxygenase ALOX15 (Oryctolagus cuniculus, UniProt P12530); assay: Inhibition of rabbit reticulocyte 15-LOX by UV-visible spectrophotometry
# T1 sequence (P12530 whole entry): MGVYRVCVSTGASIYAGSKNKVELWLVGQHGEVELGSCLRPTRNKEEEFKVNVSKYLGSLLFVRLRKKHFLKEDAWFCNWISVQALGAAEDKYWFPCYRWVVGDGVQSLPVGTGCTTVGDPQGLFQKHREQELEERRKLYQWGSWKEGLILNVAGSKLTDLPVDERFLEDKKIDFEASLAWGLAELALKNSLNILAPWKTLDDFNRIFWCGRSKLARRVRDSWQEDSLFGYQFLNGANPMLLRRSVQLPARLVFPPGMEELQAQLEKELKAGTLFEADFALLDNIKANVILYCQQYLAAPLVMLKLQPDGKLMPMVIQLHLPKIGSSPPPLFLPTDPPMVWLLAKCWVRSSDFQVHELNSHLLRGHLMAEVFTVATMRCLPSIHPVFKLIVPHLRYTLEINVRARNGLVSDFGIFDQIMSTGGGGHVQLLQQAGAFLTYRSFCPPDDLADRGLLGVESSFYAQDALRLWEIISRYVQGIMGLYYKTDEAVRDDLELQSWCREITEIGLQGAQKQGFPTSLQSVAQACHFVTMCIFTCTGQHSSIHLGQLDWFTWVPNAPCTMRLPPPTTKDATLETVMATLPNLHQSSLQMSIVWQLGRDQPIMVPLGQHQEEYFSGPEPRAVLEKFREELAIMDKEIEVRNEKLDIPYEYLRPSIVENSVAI
# Outline: (§1)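 Enzyme was h15-LOX-2 (~200 nM) or rabbit 15-LOX (~50 nM), in 25 mM HEPES pH 7.5, 0.01% Triton X-100, 10 μM AA, stirred 2 mL at 23°C. Product was monitored at 234 nm.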
# [2] = Inhibition of soybean 15-lipoxygenase-1 by UV-visible spectrophotometry; parameters: species or system Glycine max
# Outline: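 Soybean 15-LOX-1 (~2 nM) was assayed in 100 mM borate pH 9.2, 0.01% Triton X-100, 10 μM AA, stirred 2 mL at 23°C. Conjugated diene was read at 234 nm.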
# [3] = molecular target: T2, Polyunsaturated fatty acid lipoxygenase ALOX12 (Homo sapiens, UniProt P18054); assay: Inhibition of human platelet 12-lipoxygenase by UV-visible spectrophotometry
# T2 sequence (P18054 whole entry): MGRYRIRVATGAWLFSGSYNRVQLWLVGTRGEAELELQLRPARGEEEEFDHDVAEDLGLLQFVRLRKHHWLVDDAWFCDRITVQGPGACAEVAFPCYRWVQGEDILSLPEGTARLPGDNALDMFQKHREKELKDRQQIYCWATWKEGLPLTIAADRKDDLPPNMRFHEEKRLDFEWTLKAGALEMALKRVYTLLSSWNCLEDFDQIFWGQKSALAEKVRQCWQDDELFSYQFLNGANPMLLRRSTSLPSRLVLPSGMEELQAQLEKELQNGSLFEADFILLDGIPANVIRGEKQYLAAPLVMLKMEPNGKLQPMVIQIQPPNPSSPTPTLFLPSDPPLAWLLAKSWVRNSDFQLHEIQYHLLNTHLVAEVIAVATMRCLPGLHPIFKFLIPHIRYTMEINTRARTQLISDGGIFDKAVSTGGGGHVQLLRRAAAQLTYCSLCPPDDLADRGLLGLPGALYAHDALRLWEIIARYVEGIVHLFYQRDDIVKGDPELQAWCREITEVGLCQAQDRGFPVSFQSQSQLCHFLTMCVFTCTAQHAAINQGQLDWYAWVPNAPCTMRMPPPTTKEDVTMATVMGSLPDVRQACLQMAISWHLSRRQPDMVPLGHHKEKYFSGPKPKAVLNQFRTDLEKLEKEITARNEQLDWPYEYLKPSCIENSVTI
# Outline: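 h12-LOX (~100 nM total protein) in 25 mM HEPES pH 8.0, 0.01% Triton X-100, 10 μM AA, run as stirred 2 mL reactions at 23°C. Diene formation was read at 234 nm.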
# [4] = molecular target: T3, Polyunsaturated fatty acid 5-lipoxygenase (Homo sapiens, UniProt P09917); assay: Inhibition of human leukocyte 5-lipoxygenase by UV-visible spectrophotometry
# T3 sequence (P09917 whole entry): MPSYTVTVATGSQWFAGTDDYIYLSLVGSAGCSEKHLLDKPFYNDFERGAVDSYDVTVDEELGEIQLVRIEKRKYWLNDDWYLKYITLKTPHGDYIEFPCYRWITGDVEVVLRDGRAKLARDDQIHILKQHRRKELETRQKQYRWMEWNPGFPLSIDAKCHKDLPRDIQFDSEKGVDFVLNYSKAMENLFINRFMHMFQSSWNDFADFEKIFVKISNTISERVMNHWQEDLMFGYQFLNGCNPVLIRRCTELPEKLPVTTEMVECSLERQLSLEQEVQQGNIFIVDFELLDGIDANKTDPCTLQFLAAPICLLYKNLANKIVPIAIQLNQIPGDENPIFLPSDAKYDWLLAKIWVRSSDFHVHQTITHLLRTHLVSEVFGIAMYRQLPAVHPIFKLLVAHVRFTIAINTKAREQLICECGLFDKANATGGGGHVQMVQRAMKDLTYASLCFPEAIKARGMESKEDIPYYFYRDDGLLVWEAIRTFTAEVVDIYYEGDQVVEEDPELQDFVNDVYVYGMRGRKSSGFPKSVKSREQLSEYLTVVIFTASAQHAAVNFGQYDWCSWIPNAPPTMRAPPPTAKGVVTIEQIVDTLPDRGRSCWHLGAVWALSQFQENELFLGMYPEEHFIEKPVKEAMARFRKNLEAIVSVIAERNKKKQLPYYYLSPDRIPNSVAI
# [5] = molecular target: T4, Polyunsaturated fatty acid lipoxygenase ALOX15 (Homo sapiens, UniProt P16050); assay: Inhibition of human reticulocyte 15-lipoxygenase-1 by UV-visible spectrophotometry
# T4 sequence (P16050 whole entry): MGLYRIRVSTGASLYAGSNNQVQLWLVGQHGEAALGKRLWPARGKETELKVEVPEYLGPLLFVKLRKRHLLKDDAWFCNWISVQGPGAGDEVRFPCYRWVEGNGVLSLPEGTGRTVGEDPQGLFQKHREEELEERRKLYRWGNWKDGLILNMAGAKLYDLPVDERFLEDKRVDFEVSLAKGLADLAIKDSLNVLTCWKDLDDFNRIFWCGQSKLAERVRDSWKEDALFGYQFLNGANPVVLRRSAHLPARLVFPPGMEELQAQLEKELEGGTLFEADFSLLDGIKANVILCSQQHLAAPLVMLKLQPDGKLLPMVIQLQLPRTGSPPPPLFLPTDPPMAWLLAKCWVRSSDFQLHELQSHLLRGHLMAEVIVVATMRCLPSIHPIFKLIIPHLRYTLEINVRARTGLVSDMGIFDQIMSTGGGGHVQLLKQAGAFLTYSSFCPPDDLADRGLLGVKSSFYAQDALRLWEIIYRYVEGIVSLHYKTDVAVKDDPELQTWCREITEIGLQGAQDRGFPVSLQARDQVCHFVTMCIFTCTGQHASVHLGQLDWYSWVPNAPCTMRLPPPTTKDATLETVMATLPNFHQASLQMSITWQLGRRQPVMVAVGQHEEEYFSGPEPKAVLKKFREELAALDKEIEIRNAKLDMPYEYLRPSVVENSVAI
# Outline: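 Purified h15-LOX-1 (~60 nM total protein) in stirred 2 mL reactions at 23°C, 25 mM HEPES pH 7.5, 0.01% Triton X-100, 10 μM AA. Rate followed as conjugated diene formation at 234 nm. IC50 from at least five inhibitor concentrations by hyperbolic saturation fit, triplicate. Weak inhibitors approximated from one-point screen at 25 μM (triplicate).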
# [6] = molecular target: T4, Polyunsaturated fatty acid lipoxygenase ALOX15; assay: Irreversible inhibition of human reticulocyte 15-lipoxygenase-1 by assessed as equilibrium inhibitor constant
# Outline: (§2)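 Time-dependent inactivation: h15-LOX-1 or s15-LOX-1 was incubated on ice with neat oxo-lipid oil (no solvent) at ≥5 concentrations for varied times. Residual activity was then measured under the UV 234 nm assay conditions for each enzyme and compared with an enzyme-only control. ka was taken as the slope of ln(% activity) versus time, and Ki and k2 from a replot of ka versus [I].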
# [7] = molecular target: T5, Polyunsaturated fatty acid lipoxygenase ALOX15B (Homo sapiens, UniProt O15296); assay: Inhibition of human reticulocyte 15-lipoxygenase-2 by UV-visible spectrophotometry; conditions: in the assay text read “epithelial” for “reticulocyte”; outline: as §1
# T5 sequence (O15296 whole entry): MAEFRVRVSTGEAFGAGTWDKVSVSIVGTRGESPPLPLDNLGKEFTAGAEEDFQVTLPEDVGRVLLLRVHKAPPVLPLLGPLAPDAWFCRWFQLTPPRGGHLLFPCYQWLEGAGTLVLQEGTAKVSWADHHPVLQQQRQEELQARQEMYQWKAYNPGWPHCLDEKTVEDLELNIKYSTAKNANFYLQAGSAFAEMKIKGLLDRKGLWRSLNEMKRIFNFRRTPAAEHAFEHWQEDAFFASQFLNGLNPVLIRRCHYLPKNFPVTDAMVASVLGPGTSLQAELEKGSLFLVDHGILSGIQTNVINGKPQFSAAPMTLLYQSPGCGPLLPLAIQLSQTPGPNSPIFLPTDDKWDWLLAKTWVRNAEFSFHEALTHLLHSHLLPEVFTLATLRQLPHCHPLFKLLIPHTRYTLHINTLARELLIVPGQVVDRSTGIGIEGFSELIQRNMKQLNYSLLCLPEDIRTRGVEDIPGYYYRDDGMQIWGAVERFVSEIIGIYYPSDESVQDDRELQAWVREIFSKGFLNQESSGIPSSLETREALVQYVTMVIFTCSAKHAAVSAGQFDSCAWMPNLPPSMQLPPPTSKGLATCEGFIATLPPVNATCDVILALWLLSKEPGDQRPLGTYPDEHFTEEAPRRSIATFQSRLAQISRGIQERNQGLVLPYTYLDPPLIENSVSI
# Glycine max = assay: Irreversible inhibition of soybean 15-lipoxygenase-1; outline: as §2
# [8] = molecular target: T6, Polyunsaturated fatty acid lipoxygenase ALOX12 (Homo sapiens) (UniProt P18054)
# T6 sequence (whole entry): T2 sequence (P18054 whole entry)
# [9] = molecular target: T6, Polyunsaturated fatty acid lipoxygenase ALOX12 (Homo sapiens); remark: listed apart in the source
IC50 [1],IC50 [2],IC50 [3],IC50 ([4]; read-out: IC50),IC50 [5],Ki [6],IC50 [7],IC50 [4],Kic [8],Kiuc [9],SMILES,inhibition (Glycine max)
> 50 µM,> 100 µM,8 µM,> 50 µM,3 µM,36.8 µM,> 100 µM,,,,CCCCC/C=C\CC(=O)/C=C/C=C\C/C=C\CCCC(=O)O,
> 25 µM,> 100 µM,15 µM,,> 25 µM,,> 100 µM,Not Active,,,CCCCC/C=C\C/C=C\C/C=C\C=C\C(=O)CCCC(=O)O [5-OXO-ETE],
> 50 µM,> 100 µM,1 µM,> 100 µM,> 25 µM,,> 100 µM,,0.087 µM,2.1 µM,CCCCCC(=O)/C=C/C=C\C/C=C\C/C=C\CCCC(=O)O,

SMILES,IC50 [1],IC50 [2],IC50 [3],IC50 ([4]; read-out: IC50),IC50 [5],Ki [6],IC50 [7],IC50 [4],Kic [8],Kiuc [9],inhibition (Glycine max)
CCCCCC(=O)/C=C/C=C\CCCCCCCC(=O)O,> 100 µM,> 100 µM,> 100 µM,> 100 µM,> 100 µM,,> 100 µM,,,,inactive
